Sampled rows, rich in hits. Any-hit rate of the full collection: about 0.79%.
bIAP activator: bovine intestinal alkaline phosphatase activators, primary screen, biochemical, bovine IAP, CDP-star luminescence. purified bovine IAP, 30 min; stronger effect = higher value; fold of DMSO-control signal, blank-subtracted. 0.17% of 200,000 active. activation factor at 20 µM;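 active means activation factor of 2 or more at 20 µM, a signal rise over negative controls twice the positive control's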
hIAP activ: human IAP activators, primary screen, biochemical, luminescence, uHTS; activation factor at 10 µM; purified human IAP, CDP-Star luminescence, 30 min; stronger effect = higher value; 1 = vehicle-only enzyme, 0 = enzyme-free background; 0.16% of 330,000 active;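 active means activation factor of the enzyme at least 2-fold when tested at 20 µM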
Target sequence (P09923 whole entry, looked up): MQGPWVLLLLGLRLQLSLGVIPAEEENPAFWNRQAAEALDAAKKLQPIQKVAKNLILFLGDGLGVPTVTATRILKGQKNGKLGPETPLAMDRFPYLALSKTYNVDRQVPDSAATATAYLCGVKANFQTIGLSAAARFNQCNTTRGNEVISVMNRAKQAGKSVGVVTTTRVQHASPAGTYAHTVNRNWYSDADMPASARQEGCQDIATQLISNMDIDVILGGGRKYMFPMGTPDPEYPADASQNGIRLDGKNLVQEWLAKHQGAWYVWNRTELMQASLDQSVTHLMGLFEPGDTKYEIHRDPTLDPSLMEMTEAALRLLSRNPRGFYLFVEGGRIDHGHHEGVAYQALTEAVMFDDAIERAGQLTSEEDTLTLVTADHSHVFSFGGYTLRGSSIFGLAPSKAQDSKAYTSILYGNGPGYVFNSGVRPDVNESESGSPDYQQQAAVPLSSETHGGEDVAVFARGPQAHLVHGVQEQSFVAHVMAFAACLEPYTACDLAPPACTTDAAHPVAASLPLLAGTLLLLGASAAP
mIAP inh: inhibitors of mouse IAP, primary screen, biochemical, luminescence, uHTS; intestinal alkaline phosphatase [Mus musculus]; purified mouse IAP, CDP-Star luminescence, 30 min; inhibition, % at 10 µM; 0.2% of 330,000 active; AID 2806, 2010;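 active means inhibition of at least 40% at 10 µM in the primary screen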;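 further: plate controls were DMSO with enzyme for no effect and no enzyme wells for full effect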
bIAP inhibitor: bovine intestinal alkaline phosphatase inhibitors, primary screen, selectivity assay for TNAP inhibitor project, biochemical, bovine IAP, CDP-star luminescence; alkaline phosphatase, intestinal [Bos taurus]; purified bovine IAP, 30 min; inhibition, % at 20 µM; 190,000 tested, under 10 active;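 active means over 50% inhibition of intestinal alkaline phosphatase at 20 µM in the single-dose screen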
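System: Purified bovine intestinal alkaline phosphatase (IAP) enzyme | Input: IAP diluted 1/65,000,000 in the well | Also added: CDP-star chemiluminescent phosphatase substrate, 30 µM final | Dosing: 20 µM single dose | Times: Enzyme reaction for 30 min at room temperature | Detection: Luminescence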
mIAP act: activators of mouse IAP, primary screen, biochemical, luminescence, uHTS; intestinal alkaline phosphatase [Mus musculus]; muIAP, CDP-Star luminescence, 30 min; stronger effect = higher value; 1 = vehicle-only enzyme signal, 0 = enzyme-free wells; activation factor at 10 µM; 0.24% of 330,000 active;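 active means activation factor of at least 2 at 20 µM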
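also added = chemiluminescent substrate CDP-Star | test system = mouse IAP enzyme | signal = chemiluminescence readout | compound = DMSO-dissolved test compounds | incubation = 30 min at room temperature | benchmarks = DMSO wells, no-enzyme wells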
hIAP inh: human IAP inhibitors, primary screen, biochemical, luminescence, uHTS | Intestinal-type alkaline phosphatase (Homo sapiens), P09923 | purified IAP, CDP-Star luminescence, 30 min | inhibition, % at 10 µM | 0.12% of 330,000 active | AID 2544, 2010;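 active means inhibition reaching a set limit with compound at 10 µM in the primary screen, cut at about 35% in these data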;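 further: plate controls were DMSO wells with enzyme for no effect and no-enzyme buffer wells for full effect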
Starred values were filed as active, the others as inactive; i = inactive; x = not tested or not shown.

SMILES	bIAP activator	hIAP activ	mIAP inh	bIAP inhibitor	mIAP act	hIAP inh
CC(C)Cn1c(N)c(C(=O)COC(=O)c2nccnc2N)c(=O)n(C)c1=O	x	1.1	48*	x	0.52	-14
S=C(NCCN(C1CCCCC1)C1CCCC1)Nc1cccc(Cl)c1	x	1.1	-102	x	2*	-12
CC(C)n1cc(CN2CCC(n3nccc3NC(=O)C3CCCC3)CC2)cn1	x	0.94	-2	x	1	6
O=C(CCCN1C(=O)/C(=C\c2cccs2)SC1=S)Nc1cccc(C(=O)O)c1	1	0.92	3	0	0.97	8
O=C(CSc1nnc(CCc2nc3ccccc3[nH]2)n1-c1ccccc1)NCc1ccco1	2.5*	0.9	-7	-151	1.1	10
Cc1ccc(-n2c(C)cc(C3N=C(N)Nc4nc5ccccc5n43)c2C)c(C)c1 (stereo unspecified)	7*	1.2	-84	i	1.8	-18
COc1ccc(Cc2nc3ccc(C(=O)NCc4ncc(C)[nH]4)cc3o2)cc1OC	x	0.94	50*	x	0.5	6
COc1ccc2c(CCNC(=O)c3ccc([N+](=O)[O-])cc3)c[nH]c2c1	0.8	0.85	17	18	0.83	14
CN(C)c1ccc(-c2nc3ccccc3n2C)cc1	0.9	0.86	4	7	0.96	14
Nc1nnc(Cc2ccccc2)s1	0.9	1.1	-2	14	1	-14
Cc1c(Cl)ccc2c(C(=O)NC(C)c3ccncc3)cc(-c3ccncc3)nc12 (stereo unspecified)	1.2	1.1	11	-24	0.89	-8
O=C(Oc1c(Br)cc([N+](=O)[O-])cc1Br)c1cccnc1	1	2.3*	0	-3	1	-133
CC(C)(C)OC(=O)CC[C@@H](C(=O)NCCCCCCCCCCC(=O)N1CCN(C(=O)OC(C)(C)C)CC1)n1cc(CCCCCNC(=O)OC(C)(C)C)nn1	x	0.99	-216	x	3.2*	0
CC(C)=CCC/C(C)=C/CNC(=O)C[C@H]1C[C@H](C(=O)N2CCCCC2)[C@@]2(C)c3[nH]c4ccc(Cl)cc4c3CCN2C1=O	x	x	-11	x	1.1	x
Cc1cc(C)n(-c2nc(NCCC(C)C)c3c4c(sc3n2)COC(C)(C)C4)n1	2.4*	x	x	-141	x	x
Cc1ccc2[nH]c(=O)c(C(c3nnnn3CCc3ccccc3)N3CCOCC3)cc2c1 (stereo unspecified)	1	0.96	46*	4	0.54	4
C[C@@H](C(=O)N1CCN(c2ccccc2)CC1)N1C(=O)C2CC=CCC2C1=O (stereo partly specified)	x	1.1	-3	x	1	-6
COc1cccc(-c2cccc(NC(=O)C3CCN(Cc4ccc(CO)o4)CC3)c2)c1	x	0.92	3	x	0.97	8
C[C@H](CO)N1C[C@H](C)[C@H](CN(C)S(=O)(=O)c2cccs2)Oc2ccc(NC(=O)Nc3ccc4c(c3)OCO4)cc2CC1=O	x	1	-129	x	2.3*	-2
Cc1ccccc1-c1cn(-c2ccccc2)c(=S)[nH]1	x	0.9	4	x	0.96	10
O=C(Nc1cccc(-c2cccc(F)c2)c1)C1CCN(CC2CCOC2)CC1 (stereo unspecified)	x	2	-79	x	1.8	-96
C1CCC(c2nn3c(-c4n[nH]c5c4CCC5)nnc3s2)CC1	4.3*	1	2	-334	0.98	-1
CC(C)C[C@H](NC(=O)N1CCn2c1nc1ccccc12)C(=O)NCc1ccc2c(c1)OCO2	x	1.1	3	x	0.97	-7
CCOP(=O)(OCC)C(NC(=O)Nc1ccc(Cl)cc1)c1ccccc1 (stereo unspecified)	1	1.3	-103	2	2*	-33
Cc1ccc(N2CC(C(=O)Nc3c(C)n(C)n(-c4ccccc4)c3=O)CC2=O)cc1 (stereo unspecified)	1.2	1	-3	-18	1	-3
N#Cc1c(N)sc(=S)c2c1CCCCC2	0.9	1	48*	12	0.52	-4
